From PubChem
Most compounds without a hit are left out; they make up all but 4.9% or so of the library.
STAT3 act: STAT3 signaling activation; U3A cells, IL-6 STAT3-luciferase reporter, luminescence; 100% = signal with IL-6 EC80 alone; AID 871; 190,000 compounds, 0.91% hits; activation (% of control), % at 5.6 µM;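 active = activation above the screen-wide mean of compound activation plus 3 SD, cut at about 130% in these data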;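 also: 0% = background luminescence of wells with medium and substrate only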
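Detection: reporter luminescence signal / Assay system: STAT1-lacking human U3A cells, STAT3 luciferase reporter / Incubation: compound pre-incubation 1 h before IL-6, then 6 h stimulation at 37 °C / Control set: IL-6-only high control / Read-out: % activation relative to IL-6 control / Probe or stimulus: Interleukin-6, 33 ng/mL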
STAT1 inh: STAT1 signaling inhibition. NIH 3T3 STAT1-luciferase reporter, IFN-gamma, luminescence. 200,000 compounds, 0.35% hits. inhibition, % at 5.5 µM;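 active = inhibition above a set limit, the mean inhibition across all tested compounds plus 3 SD, cut at about 34% in these data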;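 also: 0% = IFN-gamma with DMSO and 100% = IFN-gamma with 300 µM nifuroxazide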
APP 5'UTR act: activates APP 5'UTR luciferase reporter; SH-SY5Y APP 5'UTR luciferase reporter, luminescence; zero percent = DMSO vehicle wells; activation, % at 2 µM; 190,000 compounds, 1% hits; AID 1276;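 active = activation above a set limit, based on mean plus 3 SD of controls, cut at about 140% in these data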
STAT1 activator: activators of IFN-gamma induced STAT1 signaling; activation (% of control), % at 5.5 µM; 200,000 compounds, 2.6% hits; NIH 3T3 STAT1-luciferase reporter, luminescence; 100% = IFN-gamma alone, no compound; AID 932;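 active = activation above the screen-wide mean activation plus 3 SD, cut at about 130% in these data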;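 also: raw ratio to IFN-gamma control signal so 100% means no change and 0% no light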
STAT3 inh: STAT3 signaling inhibition. U3A cells, IL-6 STAT3-luciferase reporter, luminescence; host cell line lacks STAT1. inhibition, % at 5.5 µM. 190,000 compounds, 0.89% hits;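 active = inhibition above the mean inhibition across all screened compounds plus 3 SD, cut at about 44% in these data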;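 also: 0% = DMSO only wells and 100% = 100 µM nifuroxazide control wells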
NF-kB expr up: NF-kB expression increase, human neuronal cells | AID 1239 | NF-kB reporter expression; stronger effect = higher value | fold change at 12.5 µM | 190,000 compounds, 1.6% hits; in the data active = fold change above about 3.3
STAT1 activ conf: confirmation of STAT1 signaling activators; shares compounds with STAT1 activator; NIH 3T3 STAT1-luciferase reporter, IFN-gamma potentiation, luminescence; 100% = IFN-gamma EC80 alone, no compound; activation (% of control), % at 5.7 µM; 1,200 compounds, 97% hits; AID 1262;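 active = activation above a set limit carried over from the earlier primary STAT1 screen, cut at about 140% in these data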;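 also: simple ratio to median IFN-gamma plus DMSO wells so 0% means no light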
NFkB act STAT1ct: activates NF-kappaB, counter-screen to STAT1 activators | 1,200 compounds, 43% hits | activation (% of control), % at 5.7 µM | shares compounds with STAT1 activator | HEK293T NF-kB luciferase reporter, TNF-alpha stimulated, luminescence; 100% = TNF-alpha with vehicle only | AID 1306;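 active = activation above the mean of solvent-only control wells plus 3 SD, set per campaign, cut at about 130% in these data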;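 also: TNF-alpha given at a submaximal dose yielding about 80% of full reporter signal; values are well signal over median control so 100% means no change and 0% no light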
STAT3 act 2: counter-screen for STAT1 activators: human STAT3 activation | shares compounds with STAT1 activator | U3A cells STAT3-luciferase reporter, IL-6, luminescence; cells lack STAT1; 100 = IL-6 alone, no compound effect | activation (% of control), % at 5.7 µM | 1,200 compounds, 46% hits | AID 1316;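 active = activation above the solvent-only control well mean plus 3 SD, set per plate batch, cut at about 110% in these data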;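 also: 0% = no luminescence and 100% = median IL-6 plus DMSO wells; higher means more STAT3 reporter activation so hits are non-selective activators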
* hit, by the source's call; / = no result shown.

SMILES | STAT3 act | STAT1 inh | APP 5'UTR act | STAT1 activator | STAT3 inh | NF-kB expr up | STAT1 activ conf | NFkB act STAT1ct | STAT3 act 2
CN(C)c1ccc(/C=N/N=C/c2ccccc2O)cc1 | 79.9 | -62.8 | 165.3* | 156.2* | 25.0 | 3.6* | 208.2* | 87.2 | 75.2
CC(C)n1c(CSCc2ccc(Cl)cc2Cl)n[nH]c1=S | 96.9 | 7.6 | -1.9 | 92.2 | 6.1 | 1.21 | / | / | /
CC(=O)OC(C(=O)N1CCOCC1)c1c(F)cccc1F (centres undefined) | 96.9 | 2.9 | 6.8 | 95.8 | 8.6 | 1.05 | / | / | /
CCn1c(CC(=O)Nc2ccc(C)cc2)n[nH]c1=S | 96.5 | -5.0 | 5.0 | 104.6 | 9.7 | 0.97 | / | / | /
C=CCNC(=O)/C(C#N)=C\c1cc(Cl)c(OCC)c(OC)c1 | 86.0 | -0.9 | 7.1 | 100.8 | 18.8 | 0.97 | / | / | /
C=CCNc1oc(/C=C/c2ccccc2)nc1C#N | 111.2 | -61.3 | 173.9* | 155.2* | -1.4 | 7.24* | 196.9* | 143.7* | 113.7*
Brc1ccccc1OCCCn1cnc2ccccc21 | 101.9 | -78.6 | 73.3 | 157.6* | -2.4 | 6.73* | 185.5* | 137.8* | 107.5
COc1ccccc1OCc1cc(-c2ccccc2)no1 | 106.1 | -68.9 | 79.9 | 160.8* | 4.1 | 4.34* | 183.6* | 138.0* | 106.3
COc1cc(C)ccc1OCCOc1ccccc1Cl | 111.3 | -30.8 | 17.4 | 127.5 | -9.0 | 1.99 | / | / | /
Cc1cc(C)nc(Nc2n[nH]c(C)n2)n1 | 97.7 | -7.4 | -22.0 | 104.9 | 9.6 | 1.12 | / | / | /
CCOc1cc(C(=O)Nc2cc(C)on2)cc(OCC)c1OCC | 100.1 | 5.0 | 10.0 | 95.4 | 3.3 | 0.99 | / | / | /
O=C(N/N=C/c1ccccc1Br)C1CC1 | 94.4 | -1.9 | -5.0 | 101.9 | 6.8 | 0.95 | / | / | /
O=C(/C=C/Nc1ccc(Nc2ccccc2)cc1)c1cccs1 | 102.7 | -69.8 | 97.8 | 162.5* | 8.5 | 2.23 | 166.1* | 140.3* | 108.4
O/N=C/c1cccnc1Sc1ccccc1 | 103.0 | -2.4 | 1.6 | 101.9 | 4.3 | 1.07 | / | / | /
O=C(Nc1ccc2nsnc2c1)c1ccc2c(c1)OCO2 | 71.6 | -58.4 | 150.0* | 153.9* | 32.2 | 7.02* | 213.8* | 126.2 | 95.0
Cc1ccc(NC(=O)COc2ccccc2C=O)cc1Cl | 107.1 | -113.5 | 153.5* | 200.4* | -3.7 | 6.84* | 209.1* | 136.7* | 109.3
COc1ccccc1N1CCN(C(=O)c2ccc3[nH]c4c(c3c2)CC(C)CC4)CC1 (centres undefined) | 104.5 | 9.0 | -13.0 | 92.0 | -8.2 | 0.77 | / | / | /
O=C(Nc1nc(-c2ccc(-c3ccccc3)cc2)cs1)c1cc([N+](=O)[O-])ccc1N1CCOCC1 | 103.2 | -9.7 | 14.6 | 106.6 | 2.2 | 1.1 | / | / | /
COc1ccc2oc(C(=O)c3ccccc3)c(N)c2c1 | 94.2 | -80.7 | 144.5* | 173.6* | 11.0 | 6.13* | 175.5* | 141.5* | 106.8
CN(NC(=O)NN)c1ncc(C(F)(F)F)cc1Cl | 103.6 | 0.6 | 3.6 | 99.5 | 6.1 | 1.12 | / | / | /
O=c1c2c(nc3cc(-c4ccc(F)cc4)[nH]n13)CCC2 | 105.0 | -59.6 | 98.7 | 152.2* | -5.9 | 1.04 | 176.0* | 118.1 | 102.3
CC(C)CC(=O)Nc1ccc2nn(-c3ccccc3)nc2c1 | 92.7 | -87.2 | 179.1* | 177.1* | 12.7 | 6.3* | 223.6* | 149.0* | 109.3
Cc1ccc(NC(=O)c2noc3c2CCCCC3)cc1 | 92.2 | -60.6 | 140.0* | 155.6* | 12.9 | 8.1* | 243.0* | 135.8* | 104.8
CCOC(=O)c1cccc(NC(=O)Cn2cnc3c2c(=O)n(C)c(=O)n3C)c1 | 99.9 | 2.4 | -8.6 | 97.8 | 2.7 | 0.96 | / | / | /
